Source: PubChem BioAssay
hIAP act = human IAP activation; P09923; purified human IAP, CDP-Star luminescence, 30 min; hits give high values; 1 = vehicle-only enzyme, 0 = enzyme-free background; activation factor at 10 µM; hit rate 0.16% among 330,000;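 active means activation factor of the enzyme at least 2-fold when tested at 20 µM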
Target sequence (P09923 whole entry, looked up): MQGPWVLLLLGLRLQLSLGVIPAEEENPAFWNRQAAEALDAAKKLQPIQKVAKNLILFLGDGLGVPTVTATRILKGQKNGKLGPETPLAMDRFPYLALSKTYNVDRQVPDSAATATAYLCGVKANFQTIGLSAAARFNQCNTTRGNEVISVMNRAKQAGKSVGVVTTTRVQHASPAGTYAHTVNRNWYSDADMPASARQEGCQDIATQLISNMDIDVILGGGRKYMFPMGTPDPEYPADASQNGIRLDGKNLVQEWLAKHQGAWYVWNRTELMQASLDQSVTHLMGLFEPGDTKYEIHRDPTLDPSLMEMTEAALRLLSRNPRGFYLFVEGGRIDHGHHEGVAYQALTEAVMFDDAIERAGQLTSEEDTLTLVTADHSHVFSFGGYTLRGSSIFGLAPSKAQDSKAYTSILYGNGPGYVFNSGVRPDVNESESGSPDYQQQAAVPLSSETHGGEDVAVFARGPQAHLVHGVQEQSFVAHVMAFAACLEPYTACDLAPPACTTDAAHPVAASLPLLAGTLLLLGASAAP
bIAP activator = intestinal alkaline phosphatase (bovine) activation; purified bovine IAP, CDP-star luminescence, 30 min; hits give high values; fold of DMSO-control signal, blank-subtracted; activation factor at 20 µM; hit rate 0.17% among 200,000; AID 1016;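 active means activation factor of 2 or more at 20 µM, a signal rise over negative controls twice the positive control's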
mIAP act = mouse IAP activation; activation factor at 10 µM; muIAP, CDP-Star luminescence, 30 min; hits give high values; 1 = vehicle-only enzyme signal, 0 = enzyme-free wells; hit rate 0.24% among 330,000;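 active means activation factor of at least 2 at 20 µM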
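Assay system: mouse IAP enzyme; reagent: chemiluminescent substrate CDP-Star; dosing: test compounds delivered from DMSO solution; schedule: 30 min at room temperature; measured by: luminescence from enzymatic CDP-Star hydrolysis; controls: DMSO-only wells and no-enzyme negative control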
mIAP block = mouse IAP inhibition; AID 2806; hit rate 0.2% among 330,000; purified mouse IAP, CDP-Star luminescence, 30 min; inhibition, % at 10 µM;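 active means inhibition of at least 40% at 10 µM in the primary screen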;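 further: plate controls were DMSO with enzyme for no effect and no enzyme wells for full effect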
hIAP block = blocks human intestinal alkaline phosphatase; purified IAP, CDP-Star luminescence, 30 min; AID 2544; P09923; hit rate 0.12% among 330,000; inhibition, % at 10 µM;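 active means inhibition reaching a set limit with compound at 10 µM in the primary screen, cut at about 35% in these data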;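 further: plate controls were DMSO wells with enzyme for no effect and no-enzyme buffer wells for full effect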
bIAP inh = blocks bovine intestinal alkaline phosphatase activity; purified bovine IAP, CDP-star luminescence, 30 min; inhibition, % at 20 µM; 190,000 tested, under 10 active;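 active means over 50% inhibition of intestinal alkaline phosphatase at 20 µM in the single-dose screen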
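test system = bovine IAP enzyme | medium = DEA buffer 100 mM, pH 9.8, with MgCl2 1.0 mM, ZnCl2 0.02 mM | detection = luminescence | dosing = single compound dose of 20 µM, 2% DMSO final | incubation = 30 min reaction at room temperature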
hIAP act conf = human IAP activation confirmation | shares compounds with hIAP act | purified IAP, CDP-Star luminescence, 30 min; hits give low values | activation (%Activity, negative = activation), % at 8.3 µM | hit rate 10% among 880;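 active means at least twofold enzyme activation in any of six single-dose repeats, which the averaged readout prints as negative percent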
* hit, by the source's call; · = not tested or not shown; ! = repeats disagree. This is a sample that favours compounds with a hit; in the whole collection about 0.79% have one here.

SMILES	hIAP act	bIAP activator	mIAP act	mIAP block	hIAP block	bIAP inh	hIAP act conf
COc1cc(/C=N/NC(=O)CN2CCCCC2)ccc1OCc1ccc(Br)cc1	0.93	1	0.92	8	7	-3	·
CC(=O)N[C@@H](C)C(=O)N1CCN(S(=O)(=O)c2ccc(Cl)cc2)CC1	2.8*	1	0.95	5	-177	-4	-38
CSCCC(NS(=O)(=O)c1ccccc1F)C(=O)NNC(=O)c1csc(N2CCOCC2)n1 (stereo unspecified)	2.6*	·	0.71	29	-164	·	72
Cc1cccc(OCC(=O)NNC(=O)CCCCC(=O)NNC(=O)COc2cccc(C)c2)c1	3.2*	·	0.86	14	-224	·	-33
COc1ccc(C=C2C(=O)c3ccccc3C2=O)cc1O	0.55	0.3	0.77	23	45*	·	56
COc1cccc2c1NC(C(=O)O)C1CC=CC21 (stereo unspecified)	1.1	0.9	0.43	57*	-7	12	·
COc1ccc(N(C(=O)c2ccn[nH]2)C(C(=O)NC2CCCC2)c2ccc(F)cc2)cc1 (stereo unspecified)	2.5*	·	1.5	-51	-148	·	3
CC(OC(=O)CC1Sc2ccccc2NC1=O)C(=O)NC1CCCC1 (stereo unspecified)	0.96	·	1	-3	4	·	·
Cc1[nH]c(=O)[nH]c(=O)c1S(=O)(=O)Nc1cccc(C(F)(F)F)c1	0.89	·	0.93	8	11	·	·
Cc1cc(C)nc(Nc2n[nH]c(COc3ccc4ccccc4c3)n2)n1	2*	0.9	0.87	13	-103	6	-1
C[C@@H](C(=O)Nc1ccc(SC(F)F)cc1)N1C(=O)C2CCCCC2C1=O (stereo partly specified)	0.89	·	1.1	-10	11	·	·
O=C(Nc1ccc(F)cc1)c1cccc(N2C(=O)C3C4C=CC(C5CC45)C3C2=O)c1 (stereo unspecified)	1	·	0.97	3	-2	·	·
CCc1nnc(NC(=O)CSc2nnc(C)c(=O)n2N)s1	0.54	·	1.1	-5	46*	·	41
CCc1cccc(CC)c1NC(=O)CN(CC(=O)O)CC(=O)O	2.1*	·	1.1	-5	-110	·	-5
Cc1nnc(SCC(=O)NC2CCCCCC2)n1N	0.86	·	0.98	2	14	·	·
O=C1c2ccccc2C(=O)N1Cc1ccc2c(c1)OCO2	2*	0.9	1.1	-5	-100	8	-26
Cc1cc(Br)ccc1SCC(=O)OC/C(O)=C(\C#N)c1nc2ccccc2[nH]1	2.4*	·	0.87	13	-140	·	-67*
O=C(NCCc1ccc(F)cc1)C(=O)NCC1CCCN1S(=O)(=O)c1cccs1 (stereo unspecified)	1.2	·	0.99	1	-21	·	·
CCOC(=O)c1sc(NC(=O)Nc2ccccc2)cc1C	1.2	1.2	1.7	-71	-18	-22	·
COc1ccccc1NC(=O)Nc1ccc(-n2ccc(C(F)(F)F)n2)cc1	1	·	1.5	-46	-4	·	·
O=C(CC(c1ccccc1)c1ccccc1)Nc1ncn[nH]1	2.5*	3.3*	1.4	-40	-146	-231	-7
CC(C)C(NC(=O)c1ccccc1NC(=O)c1ccccc1)C(=O)NCCCn1ccnc1 (stereo unspecified)	1.1	·	0.97	3	-6	·	·
N#Cc1ccccc1S(=O)(=O)N1CCN(CC(O)COc2ccccc2F)CC1 (stereo unspecified)	0.97	·	1	-3	3	·	·
Cn1cccc1C(=O)NC(=O)CSc1nc2ccccc2s1	2.1*	0.9	1	-1	-107	11	1
N#Cc1ccc(OCC(=O)NNC(=S)NC(=O)C2CC2)cc1	2.2*	·	0.78	22	-121	·	0
O=C(NCC1CCCO1)c1ccc(Br)s1 (stereo unspecified)	0.6	·	0.98	2	40*	·	9
COc1ccc(N2CCN(C(=O)CSc3nnc4c5cc(C)ccc5n(C)c4n3)CC2)cc1	2.6*	0.9	0.93	7	-160	7	-69
O=c1[nH]n2c(=O)c3c([nH]c2c1N=Nc1cccc(Cl)c1)CCC3	·	1.2	·	·	·	-24	·
CCOc1ccccc1CNC(=O)C1CCCN(c2nnc(C)c3c(C)n(-c4ccccc4)nc23)C1 (stereo unspecified)	1.2	·	0.96	4	-22	·	·
